24 compounds from ChEMBL document CHEMBL1144337, “Discovery and structure-activity relationships of 2-benzylpyrrolidine-substituted aryloxypropanols as calcium-sensing receptor antagonists” (Bioorg Med Chem Lett, 2005) can be followed below.

Each structure is given as a SMILES string.

In assay [1] the test system is HEK293. The assay is described as follows: Inhibitory concentration for the inhibition of intracellular [Ca2+] release in HEK cells by using FLIPR technology. In kind it is functional, cell-based. The conditions noted are these: Homo sapiens. The essentials: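 HEK cells over-expressing recombinant human calcium-sensing receptor. Intracellular Ca²⁺ release was stimulated with extracellular Ca²⁺, and inhibition by test compound was read by fluorescence on FLIPR. IC50 values are means of two experiments, with standard deviation reported.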

Assay [2] concerns the target Voltage-gated inwardly rectifying potassium channel KCNH2 (Homo sapiens, UniProt Q12809). Briefly: Inhibitory concentration against human Kv11.1 ERG potassium channel. The essentials: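 Inhibition of hERG K+ current, measured by a patch-clamp assay, reported as an IC50.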

Sequence of Voltage-gated inwardly rectifying potassium channel KCNH2 (Q12809 whole entry): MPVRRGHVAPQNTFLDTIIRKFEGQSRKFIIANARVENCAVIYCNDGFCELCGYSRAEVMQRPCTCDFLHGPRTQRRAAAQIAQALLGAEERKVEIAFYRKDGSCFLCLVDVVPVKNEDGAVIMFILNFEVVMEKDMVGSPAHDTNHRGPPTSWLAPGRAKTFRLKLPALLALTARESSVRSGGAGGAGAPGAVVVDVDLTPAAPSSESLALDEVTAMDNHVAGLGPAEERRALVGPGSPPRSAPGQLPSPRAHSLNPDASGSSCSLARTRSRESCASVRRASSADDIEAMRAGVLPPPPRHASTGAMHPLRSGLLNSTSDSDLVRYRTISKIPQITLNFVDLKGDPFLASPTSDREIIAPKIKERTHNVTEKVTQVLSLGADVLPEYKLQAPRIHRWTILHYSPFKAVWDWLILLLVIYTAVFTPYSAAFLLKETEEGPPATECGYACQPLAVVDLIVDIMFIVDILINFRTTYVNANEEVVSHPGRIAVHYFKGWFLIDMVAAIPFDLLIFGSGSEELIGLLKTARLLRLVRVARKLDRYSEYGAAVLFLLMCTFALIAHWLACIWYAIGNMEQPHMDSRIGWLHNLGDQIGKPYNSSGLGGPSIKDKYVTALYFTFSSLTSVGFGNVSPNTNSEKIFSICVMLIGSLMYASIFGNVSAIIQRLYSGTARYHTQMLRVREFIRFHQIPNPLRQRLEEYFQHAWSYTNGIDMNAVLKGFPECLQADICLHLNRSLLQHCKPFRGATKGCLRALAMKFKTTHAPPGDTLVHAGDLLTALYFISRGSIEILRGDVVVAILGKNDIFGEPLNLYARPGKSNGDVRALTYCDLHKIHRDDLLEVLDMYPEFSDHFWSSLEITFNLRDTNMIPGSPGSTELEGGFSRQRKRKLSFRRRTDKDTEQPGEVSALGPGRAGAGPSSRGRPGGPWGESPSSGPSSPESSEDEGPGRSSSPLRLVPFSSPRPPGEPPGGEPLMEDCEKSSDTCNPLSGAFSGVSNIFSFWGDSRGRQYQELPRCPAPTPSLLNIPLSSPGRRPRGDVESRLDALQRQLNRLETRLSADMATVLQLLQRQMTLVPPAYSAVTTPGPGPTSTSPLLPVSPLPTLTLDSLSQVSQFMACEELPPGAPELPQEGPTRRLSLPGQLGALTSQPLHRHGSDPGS

For `N#Cc1c(Cl)cccc1OC[C@H](O)CN1CCC[C@H]1Cc1ccccc1`, the IC50 (as a rule, the concentration needed to halve the response being measured) in assay [1] stood at 0.12 µM.
The same measure, in the same setting: for `N#Cc1c(Cl)cccc1OC[C@H](O)CN1CCC(Cc2cc(F)ccc2F)CC1` the value was 2.1 µM; for `COc1ccccc1C[C@@H]1CCCN1C[C@@H](O)COc1cccc(Cl)c1C#N`, > 30 µM; for `COc1cccc(CC2CCN(C[C@@H](O)COc3cccc(Cl)c3C#N)CC2)c1`, 0.64 µM.
Compound `N#Cc1c(Cl)cccc1OC[C@H](O)CN1CCC(Cc2ccccc2)CC1` came in with a concentration for half-maximal inhibition (IC50) in assay [1] of 2.2 µM.
Same read-out and setting: next, `CN(C)c1ccc(C[C@@H]2CCCN2C[C@@H](O)COc2cccc(Cl)c2C#N)cc1`: 1.9 µM.
Still for that read-out and setting: next, `N#Cc1c(Cl)cccc1OC[C@H](O)CN1CCC(Cc2ccccc2)C1` (stereo not given in full): 10 µM.
Consider `N#Cc1c(Cl)cccc1OC[C@H](O)CN1CCCC1Cc1ccccc1` (stereo not given in full), for which 0.35 µM corresponded to half-maximal inhibition in assay [1] (IC50).
Regarding `N#Cc1c(Cl)cccc1OC[C@H](O)CN1CCC[C@H]1Cc1ccc(O)cc1`, the IC50 in assay [1] is > 30 µM.
In assay [1], `COc1cccc(C[C@@H]2CCCN2C[C@@H](O)COc2cccc(Cl)c2C#N)c1` had an IC50 of 0.13 µM.
On to `CC(C)(Cc1ccc2ccccc2c1)NC[C@@H](O)COc1cccc(Cl)c1C#N`, for which the IC50 worked out at 0.08 µM in assay [1] and 0.194 µM in assay [2].
The compound `N#Cc1c(Cl)cccc1OC[C@H](O)CN1CC[C@@H](O)[C@H]1Cc1ccccc1` yielded an IC50 in assay [1] of 1.4 µM.
For the compound `COc1cccc(C(O)[C@@H]2CCCN2C[C@@H](O)COc2cccc(Cl)c2C#N)c1` (stereo not given in full), the IC50 in assay [1] is > 30 µM.
On the same count and under the same terms, for `N#Cc1c(Cl)cccc1OC[C@H](O)CN1CCCC(Cc2ccccc2)C1` (stereo not given in full) the value was > 30 µM; for `N#Cc1c(Cl)cccc1OC[C@H](O)CN1CCCCC1Cc1ccccc1` (stereo not given in full), > 30 µM; for `N#Cc1c(Cl)cccc1OC[C@H](O)CN1CC[C@H](F)[C@H]1Cc1ccccc1`, 2.8 µM.
On the same count and under the same terms, next, `N#Cc1c(Cl)cccc1OC[C@H](O)CN1CCC[C@H]1Cc1cccc(F)c1`: 0.15 µM.
On the same count and under the same terms, next, `COc1ccc(C[C@@H]2CCCN2C[C@@H](O)COc2cccc(Cl)c2C#N)cc1`: 0.2 µM; `N#Cc1c(Cl)cccc1OC[C@H](O)CN1CCC[C@H]1C(O)c1cccc(F)c1` (stereo not given in full): 2.3 µM.
For `N#Cc1c(Cl)cccc1OC[C@H](O)CN1CCC(F)(F)[C@H]1Cc1ccccc1`, the IC50 in assay [1] was > 30 µM.
For `COc1ccc(CC2CCN(C[C@@H](O)COc3cccc(Cl)c3C#N)CC2)cc1`, the IC50 in assay [1] is > 30 µM.
The same measure, in the same setting: for `N#Cc1c(Cl)cccc1OC[C@H](O)CN1CCC[C@@H]1Cc1ccccc1` the value was > 30 µM; for `N#Cc1c(Cl)cccc1OC[C@H](O)CN1CCC[C@H]1Cc1ccccc1O`, 0.1 µM; for `COc1ccc(C[C@@H]2CCCN2C[C@@H](O)COc2cccc(Cl)c2C#N)cc1OC`, 0.41 µM.
